Test [1] addresses T1, GalNAc-T4 wild-type (Homo sapiens, UniProt Q8N4A0). In words: Transferase assay and kinetics, wild-type GalNAc-T4. Format: biochemical. The conditions noted are these: for Activity relative to glycopeptides 4 and 5 (fold higher): from Figure 1a. The essentials: (§1)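 Enzyme construct residues 36–578, wild-type or site-directed mutants. Reaction: 75 mM Na cacodylate pH 6.5, 1 mM 2-mercaptoethanol, 10 mM MnCl2, 0.25 mM UDP-[3H]GalNAc, 0.004–1.4 mM (glyco)peptide and 0.02–0.2 μM enzyme, at 37 °C for 10–180 min (≤30% donor used). EDTA quench, Dowex, then Sephadex G10 to separate transfer from hydrolysis. Rates hydrolysis-corrected, 2–5 repeats; Km, Vmax and Ki from Michaelis–Menten ± substrate-inhibition fits.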

Test [2] addresses GalNAc-T4 Lectin Mutant (D459H) (Homo sapiens, UniProt Q8N4A0, D459H). The test can be described thus: Transferase assay and kinetics, lectin mutant. Format: biochemical. The conditions noted are these: for UDP-GalNAc Hydrolysis %: Sephadex G10 chromatography (Figure S8). The essentials:
as §1

For test [3], the target named is GalNAc-T4 Catalytic Mutant (T283S-Q285A) (Homo sapiens, UniProt Q8N4A0, Q285A/T283S). In words: Transferase assay and kinetics, catalytic mutant. Format: biochemical.
The target in test [4] is GalNAc-T4 Lectin Flexible Loop (LFL) deletion/mutant (P463DNNP467 to GGG) (Homo sapiens, UniProt Q8N4A0, DEL463-464/N465G/N466G/P467G). The test can be described thus: Transferase assay and kinetics, LFL mutant. Conditions: for UDP-GalNAc Hydrolysis %: LFL deletion/mutant, Sephadex G10 chromatography (Figure S8). Format: biochemical. The essentials: as §1
For test [5], the target named is GalNAc-T4 Catalytic/LFL Mutant (T283S-Q285A-D464A) (Homo sapiens, UniProt Q8N4A0, D464A/Q285A/T283S). The test can be described thus: Transferase assay and kinetics, catalytic/LFL mutant. The format is biochemical. The essentials:
as §1

For test [6], the target named is T2, GalNAc-T4 (Homo sapiens, UniProt Q8N4A0). In words: Surface plasmon resonance binding to GalNAc-T4. The conditions noted are these: wild-type. The essentials: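 SPR binding of glycopeptide substrate to wild-type enzyme, run with excess UDP and MnCl2 present; Kd obtained by fitting the binding data.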
In test [7] the target is catalytic domain mutant of GalNAc-T4 (T283S-Q285A) (Homo sapiens, UniProt Q8N4A0, Q285A/T283S). The test can be described thus: Surface plasmon resonance binding to GalNAc-T4 catalytic mutant. Conditions: T283S/Q285A catalytic mutant (Figure S11).
In test [8] the target is T2, GalNAc-T4. The test can be described thus: STD-NMR epitope mapping with GalNAc-T4. Format: binding. The conditions noted are these: ~877 μM glycopeptide, 13.5 μM GalNAc-T4, 75 μM UDP, 75 μM MnCl2, 298 K.
Test [9] addresses T1, GalNAc-T4 wild-type. The conditions noted are these: cited from earlier work.
For test [10], the target named is T2, GalNAc-T4. The conditions noted are these: in presence of GalNAc-T4, UDP, MnCl2; cited from earlier work.
The target of test [11] is T2, GalNAc-T4. The conditions noted are these: wild-type GalNAc-T4, excess UDP and MnCl2; saturation not achieved; cited from earlier work.
Test [12] has as its target GalNAc-T4 (polypeptide GalNAc-transferase 4), wild type, residues 36-578 (human, UniProt Q8N4A0 36-578). The test can be described thus: SPR.
In test [13] the target is GalNAc-T4 catalytic mutant (T283S, Q285A), residues 36-578 (human, UniProt Q8N4A0 36-578, T283S | Q285A). In words: SPR.

“And” between values parts separate entries of the source, which are not always exact repeats. Equal entries are not always repeated. Ends that are not written are not given here. Peptide text beside a SMILES is read from it. * marks the point of attachment. αGalNAc = CC(=O)N[C@@H]1[C@@H](O)[C@@H](O)[C@@H](CO)O[C@@H]1*

With `CC(=O)N[C@H]1[C@@H](O[C@H](C)[C@H](NC(=O)CNC(=O)[C@H](C)NC(=O)CNC(=O)[C@H](C)NC(=O)CNC(=O)[C@H](C)NC(=O)CNC(=O)[C@@H](NC(=O)[C@H](C)NC(=O)CN)[C@@H](C)O[C@H]2O[C@H](CO)[C@H](O)[C@H](O)[C@H]2NC(C)=O)C(=O)N[C@H](C(=O)N2CCC[C@H]2C(=O)NCC(=O)N2CCC[C@H]2C(=O)NCC(N)=O)[C@@H](C)O)O[C@H](CO)[C@H](O)[C@@H]1O` [compound 6] (H-GAT(αGalNAc)GAGAGAGT(αGalNAc)TPGPG-NH2; N-terminus and C-terminus assumed), on GalNAc-T4 wild-type [1], the “Catalytic efficiency (Vmax/Km) relative to peptide 3 (fold higher)” value is on record as about 1.5 fold; the “Catalytic efficiency (Vmax/Km) relative to peptide 4 (fold higher)” value is about 150 fold; the “Km relative to peptide 3 (fold lower)” value is recorded as about 1.3 fold; the “Activity relative to glycopeptides 4 and 5 (fold higher)” value is listed as about 10 fold. Further, in test [2], the “Km increase relative to wt GalNAc-T4” value is about 20 fold, the “Vmax decrease relative to wt GalNAc-T4” value is given as about 5 fold and the “UDP-GalNAc Hydrolysis %” value is given as about 20%. Also, in [3], the “Catalytic efficiency Vmax/Km as fraction of wt” value is listed as “about 1/2”; the “Initial Vmax relative to wt transferase (fold higher)” value is recorded as about 2 fold; the “Km relative to wt (fold higher)” value is ~4 fold and ~3 fold. Also, the “Apparent Vmax relative to wt GalNAc-T4 (fold higher)” value in [4] (LFL mutant) was about 2 fold. In addition, the “Km relative to catalytic mutant (fold lower)” value in test [5] is given as about 4 fold. Further, on GalNAc-T4 [6], the “Kd (SPR) relative to Km (fold higher)” value is recorded as about 2 fold. Also, the “Kd by SPR relative to wt transferase (fold higher)” value in [7] is about 6 fold. Also, the “STD-NMR response, H2 proton of the GalNAc at Thr11” value on GalNAc-T4 [8] (catalytic domain bound neighboring GalNAc) was found to be 50%. The “STD-NMR response, H2 proton of the GalNAc at Thr3” value on GalNAc-T4 [8] (remote lectin bound GalNAc) amounted to 90%.

Turning to AGAGT*TPGPGAGAT*GA [compound 5], in [3], the “Catalytic activity (Vmax) as fraction of wt GalNAc-T4 activity” value is 1/3 and the “Km relative to wt (fold higher)” value is listed as about 2 fold. Further, the “UDP-GalNAc Hydrolysis %” value in test [4] is listed as about 50%. In test [4] (LFL mutant), the “Reduction in catalytic efficiency compared to wt GalNAc-T4” value is about 50%. Also, in [5], the “Apparent activity and Vmax as fraction of the values for the catalytic and LFL mutants” value is recorded as 1/4.

For the molecule AGAGTTPGPGAGAT*GA [compound 2], the “UDP-GalNAc Hydrolysis %” value in [4] is on record as about 90%. Besides, the “Glycosylation by GalNAc-T4 (in words)” value on GalNAc-T4 wild-type [9] is given as “imperceptibly glycosylated”.

As to GAGAGAGT*TPGPG [compound 4], in [2], the “Catalytic efficiency relative to wt transferase (fold higher)” value is reported as about 2 fold and the “Vmax relative to wt transferase (fold higher)” value is on record as about 2 fold. For the same molecule, in test [3], the “Catalytic activity (Vmax) as fraction of wt GalNAc-T4 activity” value was 1/3 and the “Km relative to wt (fold higher)” value was about 2 fold. Further, the “UDP-GalNAc Hydrolysis %” value in [4] is about 50%. The “Reduction in catalytic efficiency compared to wt GalNAc-T4” value in test [4] (LFL mutant) was about 50%. The “Apparent activity and Vmax as fraction of the values for the catalytic and LFL mutants” value in [5] was 1/4.

Take GAGAGAGTTPGPG [compound 1]: the “UDP-GalNAc Hydrolysis %” value in [4] is given as about 90%. Also, the “Glycosylation by GalNAc-T4 (in words)” value at GalNAc-T4 wild-type [9] is listed as “imperceptibly glycosylated”. For the same molecule, the “STD-NMR enhancements (in words)” value on GalNAc-T4 [10] is recorded as “No significant STD enhancements”.

Take GAT*GAGAGAGTTPGPG [compound 3]: on GalNAc-T4 wild-type [1], the “Catalytic efficiency (Vmax/Km) relative to peptide 4 (fold higher)” value is given as about 100 fold; the “Km relative to peptide 4 (fold lower)” value is about 12 fold; the “Vmax relative to peptide 4 (fold higher)” value is given as about 8 fold; the “Activity relative to glycopeptides 4 and 5 (fold higher)” value is on record as about 10 fold. In test [2], the “Km increase relative to wt GalNAc-T4” value is on record as about 20 fold and the “UDP-GalNAc Hydrolysis %” value is on record as about 70%. The “Km relative to wt (fold higher)” value in test [3] was about 2 fold. The “Km relative to wt (fold higher)” value in [5] is about 2 fold. Moreover, on GalNAc-T4 [11], the “Kd by SPR (in words)” value is listed as “in the mM range”.

Regarding GATGAGAGAGTTPGPG (not fully specified (residues 3, 11); printed as GAT*GAGAGAGT*TPGPG) [diglycopeptide 6, GAT*GAGAGAGT*TPGPG], the Kd in test [12] is 70 ± 15 µM. Besides, in [13], the “fold change of Kd against the wt transferase” value was about 6 fold.
